Laboratory results from ChEMBL document CHEMBL3804828, “2,4,6-Triaminopyrimidine as a Novel Hinge Binder in a Series of PI3Kδ Selective Inhibitors” (J Med Chem, 2016).
pEC50, pIC50: −log10 of the molar value.

Key:
[1] = biological target: PI3-kinase p110-delta/p85-alpha (Homo sapiens, UniProt O00329); test: Inhibition human full length PI3Kdelta catalytic subunit/p85alpha assessed as formation of PIP3 after 30 mins by europium labeled GRP-based TR-FRET assay; type: protein-complex assay
[2] = species on record: Homo sapiens; test: Selectivity ratio of IC50 for human full length PI3Kalpha catalytic subunit/p85alpha to IC50 for human full length PI3Kdelta catalytic subunit/p85alpha
In short: (§1)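 Ratio calculated from the isoform-specific PI3K IC50 values, with enzyme assays run in quadruplicate.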

[3] = species on record: Homo sapiens; test: Selectivity ratio of IC50 for human full length PI3Kgamma to IC50 for human full length PI3Kdelta catalytic subunit/p85alpha; in short: as §1
[4] = Clearance in human hepatocytes at 1 uM by LC/MS/MS analysis; type: ADME, cell-based, Hepatocyte
In short: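 Human hepatocytes, incubated with and without the aldehyde oxidase inhibitor raloxifene; predicted clearance calculated from turnover.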

[5] = Clearance in dog hepatocytes at 1 uM by LC/MS/MS analysis; type: ADME, cell-based, Canis lupus familiaris, Hepatocyte
[6] = Plasma clearance in Lewis rat at 1 mg/kg, iv administered via infusion over 30 mins measured after 24 hrs by LC/MS/MS analysis; type: ADME, organism-based
In short: (§2)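 Female Lewis rats, n=3 per route; 30-min iv infusion at 1 mg/kg and oral dose at 5 mg/kg, both in 30% PEG 400/70% water; plasma concentration-time profiles sampled to 24 h; values as mean ± SD.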

[7] = Plasma clearance in beagle dog at 1 mg/kg, iv administered via infusion over 30 mins measured after 24 hrs by LC/MS/MS analysis; type: ADME, organism-based, Canis lupus familiaris
In short: (§3)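 Dogs, n=3 per route; iv dose 1 mg/kg in 5% ethanol/55% PEG 400/40% citrate buffer pH 2; oral dose 5 mg/kg in 15% Captisol (w/v) in water; plasma pharmacokinetics.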

[8] = Volume of distribution at steady state in Lewis rat at 1 mg/kg, iv administered via infusion over 30 mins measured after 24 hrs by LC/MS/MS analysis; type: ADME, organism-based; settings: in vivo, read-out: Vdss; in short: as §2
[9] = Volume of distribution at steady state in beagle dog at 1 mg/kg, iv administered via infusion over 30 mins measured after 24 hrs by LC/MS/MS analysis; type: ADME, organism-based, Canis lupus familiaris; settings: in vivo, read-out: Vdss; in short: as §3
[10] = Ratio of drug level in blood to plasma in beagle dog; type: ADME, cell-free, Canis lupus familiaris; settings: blood and plasma
[11] = Half life in beagle dog at 5 mg/kg, po administered through gavage measured after 24 hrs by LC/MS/MS analysis; type: ADME, organism-based, Canis lupus familiaris; settings: in vivo
[12] = Oral bioavailability in beagle dog at 5 mg/kg administered through gavage measured after 24 hrs by LC/MS/MS analysis; type: ADME, organism-based, Canis lupus familiaris; settings: in vivo; in short: as §3
[13] = (§4) Inhibition of PI3Kdelta in rat B-cells assessed as reduction in anti IgD-mediated cell activation after 18 to 24 hrs by flow cytometric analysis
In short: (§5)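 Rat whole blood, ex vivo; B-cell activation stimulated by anti-IgD (BCR); EC50 and EC90 derived from inhibition of activation.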

[14] = species on record: Rattus norvegicus; test: as §4; in short: as §5
[15] = tested on: Rattus norvegicus; test: In vivo inhibition of PI3Kdelta in rat B-cells assessed as reduction in […] cell activation; type: functional, organism-based; in short: as §5
[16] = tested on: Rattus norvegicus; test: Antiarthritis activity in collagen-induced Lewis rat arthritis model assessed as reduction in ankle inflammation at 1.07 mg/kg administered bid through oral gavage for 7 days measured every day started on day 9 and continuing through day 16 of compound dosing relative to vehicle-treated control; type: functional
In short: (§6)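 Female Lewis rats with established collagen-induced arthritis dosed orally by gavage twice daily for 7 days (study days 10–16) with vehicle, 0.34, 1.07, 4.6 or 10 mg/kg, or dexamethasone 0.03 mg/kg; right and left ankle diameters by caliper daily, days 9–16; ankle and knee sections graded 0–5 per histopathology parameter; p < 0.05 versus arthritis + vehicle.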

[17] = tested on: Rattus norvegicus; test: In vivo inhibition of PI3Kdelta in collagen-induced Lewis rat arthritis model at 0.34 mg/kg administered bid through oral gavage at 2 to 12 hrs on 3rd and 7th day of compound dosing; type: functional
In short: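 Female Lewis rats with established collagen-induced arthritis got vehicle or drug by oral gavage twice daily for 7 days (study days 10–16). Blood was sampled at set times after dosing on days 3 and 7 for plasma drug levels. PI3Kδ inhibition was inferred from those levels against EC50/EC90 values from a rat whole-blood ex vivo anti-IgD (BCR)-stimulated B-cell activation assay.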

[18] = tested on: Rattus norvegicus; test: In vivo inhibition of PI3Kdelta in collagen-induced Lewis rat arthritis model at 1.07 mg/kg administered bid through oral gavage at 2 to 12 hrs on 3rd and 7th day of compound dosing; type: functional
In short: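 CIA Lewis rats dosed orally twice daily; plasma drug levels measured in blood samples taken at set times post-dose on days 3 and 7; trough PI3Kδ inhibition estimated from EC50/EC90 of the rat whole-blood ex vivo BCR-induced B-cell activation assay.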

[19] = tested on: Rattus norvegicus; test: Antiarthritis activity in collagen-induced Lewis rat arthritis model assessed as reduction in pannus formation at 1.07 mg/kg administered bid through oral gavage for 7 days measured every day started on day 9 and continuing through day 16 of compound dosing relative to vehicle-treated control; type: functional; set-up: scale not given: the % may be the effect or the level left; in short: as §6
[20] = tested on: Rattus norvegicus; test: Antiarthritis activity in collagen-induced Lewis rat arthritis model assessed as reduction in cartilage damage at 1.07 mg/kg administered bid through oral gavage for 7 days measured every day started on day 9 and continuing through day 16 of compound dosing relative to vehicle-treated control; type: functional; set-up: scale not given: the % may be the effect or the level left; in short: as §6
[21] = tested on: Rattus norvegicus; test: Antiarthritis activity in collagen-induced Lewis rat arthritis model assessed as reduction of bone resorption at 1.07 mg/kg administered bid through oral gavage for 7 days measured every day started on day 9 and continuing through day 16 of compound dosing relative to vehicle-treated control; type: functional; set-up: scale not given: the % may be the effect or the level left; in short: as §6
[22] = tested on: Rattus norvegicus; test: Antiarthritis activity in collagen-induced Lewis rat arthritis model assessed as reduction of periosteal bone width at 1.07 mg/kg administered bid through oral gavage for 7 days measured every day started on day 9 and continuing through day 16 of compound dosing relative to vehicle-treated control; type: functional; set-up: scale not given: the % may be the effect or the level left; in short: as §6
[23] = tested on: Rattus norvegicus; test: Antiarthritis activity in collagen-induced Lewis rat arthritis model assessed as reduction in ankle inflammation administered bid through oral gavage for 7 days measured every day started on day 9 and continuing through day 16 of compound dosing; type: functional; in short: as §6
[24] = tested on: Rattus norvegicus; test: Antiarthritis activity in collagen-induced Lewis rat arthritis model assessed as reduction in pannus formation administered bid through oral gavage for 7 days measured every day started on day 9 and continuing through day 16 of compound dosing; type: functional; in short: as §6
[25] = tested on: Rattus norvegicus; test: Antiarthritis activity in collagen-induced Lewis rat arthritis model assessed as reduction in cartilage damage administered bid through oral gavage for 7 days measured every day started on day 9 and continuing through day 16 of compound dosing; type: functional; in short: as §6
[26] = tested on: Rattus norvegicus; test: Antiarthritis activity in collagen-induced Lewis rat arthritis model assessed as reduction of bone resorption administered bid through oral gavage for 7 days measured every day started on day 9 and continuing through day 16 of compound dosing; type: functional; in short: as §6
[27] = tested on: Rattus norvegicus; test: Antiarthritis activity in collagen-induced Lewis rat arthritis model assessed as reduction of periosteal bone width administered bid through oral gavage for 7 days measured every day started on day 9 and continuing through day 16 of compound dosing; type: functional; in short: as §6
[28] = Tmax in Lewis rat at 1 mg/kg, iv administered via infusion over 30 mins or at 5 mg/kg, po administered via gavage by LC/MS/MS analysis; type: ADME, organism-based; settings: in vivo; in short: as §2
[29] = AUCinfinity in Lewis rat at 1 mg/kg, iv administered via infusion over 30 mins or at 5 mg/kg, po administered via gavage by LC/MS/MS analysis; type: ADME, organism-based; settings: in vivo; in short: as §2

PI3-kinase p110-delta/p85-alpha, sequence (P27986 whole entry): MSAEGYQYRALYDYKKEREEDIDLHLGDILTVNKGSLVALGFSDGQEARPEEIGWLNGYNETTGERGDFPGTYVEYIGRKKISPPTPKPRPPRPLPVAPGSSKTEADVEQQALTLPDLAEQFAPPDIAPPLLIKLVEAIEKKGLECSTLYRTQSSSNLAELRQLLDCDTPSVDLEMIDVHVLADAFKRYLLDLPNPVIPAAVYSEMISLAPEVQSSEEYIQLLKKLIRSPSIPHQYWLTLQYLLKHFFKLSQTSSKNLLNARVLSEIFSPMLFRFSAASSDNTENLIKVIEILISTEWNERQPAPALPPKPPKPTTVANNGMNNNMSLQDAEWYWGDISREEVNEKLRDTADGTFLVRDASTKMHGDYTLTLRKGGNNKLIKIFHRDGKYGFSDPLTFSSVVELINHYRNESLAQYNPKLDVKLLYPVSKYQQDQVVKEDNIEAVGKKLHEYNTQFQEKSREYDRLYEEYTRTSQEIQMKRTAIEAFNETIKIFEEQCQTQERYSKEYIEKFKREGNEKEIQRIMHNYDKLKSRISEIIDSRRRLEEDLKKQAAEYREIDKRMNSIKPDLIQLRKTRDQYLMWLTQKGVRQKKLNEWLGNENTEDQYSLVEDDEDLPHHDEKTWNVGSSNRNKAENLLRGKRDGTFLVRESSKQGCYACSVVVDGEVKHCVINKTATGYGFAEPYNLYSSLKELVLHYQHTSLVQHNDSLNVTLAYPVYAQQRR
PI3-kinase p110-delta/p85-alpha, sequence (O00329 whole entry): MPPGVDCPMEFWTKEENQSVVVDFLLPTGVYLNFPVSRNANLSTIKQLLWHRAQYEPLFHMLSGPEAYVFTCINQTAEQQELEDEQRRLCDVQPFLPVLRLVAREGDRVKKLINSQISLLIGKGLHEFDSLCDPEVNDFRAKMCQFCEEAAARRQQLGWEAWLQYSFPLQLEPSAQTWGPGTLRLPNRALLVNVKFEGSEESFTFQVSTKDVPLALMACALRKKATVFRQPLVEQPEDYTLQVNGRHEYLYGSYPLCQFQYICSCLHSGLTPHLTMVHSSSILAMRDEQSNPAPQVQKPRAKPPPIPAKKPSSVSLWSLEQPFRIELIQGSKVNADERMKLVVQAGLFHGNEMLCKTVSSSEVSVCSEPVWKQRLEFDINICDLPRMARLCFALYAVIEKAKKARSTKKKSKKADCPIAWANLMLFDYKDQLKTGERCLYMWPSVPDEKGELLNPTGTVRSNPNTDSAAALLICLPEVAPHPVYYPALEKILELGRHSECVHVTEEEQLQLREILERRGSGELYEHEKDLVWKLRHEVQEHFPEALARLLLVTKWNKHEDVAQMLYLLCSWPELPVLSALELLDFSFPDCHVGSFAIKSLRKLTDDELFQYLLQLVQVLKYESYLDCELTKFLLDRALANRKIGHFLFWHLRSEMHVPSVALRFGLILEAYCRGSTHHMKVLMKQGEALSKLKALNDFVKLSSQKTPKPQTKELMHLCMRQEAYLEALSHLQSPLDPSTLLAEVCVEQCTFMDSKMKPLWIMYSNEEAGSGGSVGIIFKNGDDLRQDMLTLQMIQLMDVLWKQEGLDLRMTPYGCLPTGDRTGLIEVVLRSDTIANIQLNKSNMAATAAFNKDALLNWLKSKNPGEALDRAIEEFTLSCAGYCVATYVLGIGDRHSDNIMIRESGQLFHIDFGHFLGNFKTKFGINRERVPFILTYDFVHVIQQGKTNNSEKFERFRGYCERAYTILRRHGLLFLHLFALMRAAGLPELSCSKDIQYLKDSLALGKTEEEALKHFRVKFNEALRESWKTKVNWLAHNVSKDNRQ

- pIC50 [1]: 8.66
- Ratio IC50 [2]: 1900
- Ratio IC50 [3]: 180
- CLhep predicted at 1 µM [4]: 5.67 mL/min/kg
- CLH [5]: 4.17 mL/min/kg
- clearance [6]: 12.3 mL/min/kg
- clearance [7]: 9.67 mL/min/kg
- Vd [8]: 2.6 L/kg
- Vd [9]: 1.3 L/kg
- blood plasma ratio [10]: 2.6
- half-life [11]: 2.17 h
- bioavailability [12]: 100%
- pEC50 [13]: 7.96
- EC90 [14]: 100 nM
- EC90 [15]: 100 nM
- pEC50 ([15]; Rattus norvegicus): 7.69
- Tmax [28]: 1 h
- AUC(0-inf) [29]: 17 µM·h
Structure (SMILES): C[C@H](Nc1nc(N)nc(N)c1C#N)c1nc2cccc(F)c2c(=O)n1-c1cc(F)cc(F)c1
- inhibition in vivo at 1.07 mg/kg [16]: 45%
- inhibition in vivo at 0.34 mg/kg [17]: 25%
- inhibition in vivo at 1.07 mg/kg [18]: 50%
- Activity [19]: 60%
- Activity [20]: 50%
- Activity [21]: 63%
- Activity [22]: 52%
- ED50 [23]: 1.5 mg/kg
- ED50 [24]: 1.5 mg/kg
- ED50 [25]: 1.5 mg/kg
- ED50 [26]: 1.5 mg/kg
- ED50 [27]: 1.5 mg/kg
